Laboratory results as given in ChEMBL document CHEMBL1649125, “Efficacy of the novel diamidine compound 2,5-Bis(4-amidinophenyl)- furan-bis-O-Methlylamidoxime (Pafuramidine, DB289) against Trypanosoma brucei rhodesiense infection in vervet monkeys after oral administration” (2009).
Activity calls are given as the source filed them. No cut-off for these calls is given here.

Legend:
[1] = tested on: Trypanosoma brucei rhodesiense; experiment: Antimicrobial activity against Trypanosoma brucei rhodesiense infected in vervet monkeys assessed as cure from infection at 1 mg/kg, po administered on day 7 post infection for 5 days; assay type: functional, organism-based; design: dose 1 mg/kg
Summary of the method: (§1)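 Vervet monkeys (n=3 per group), infected with T. b. rhodesiense KETRI 2537. Dosed by oral gavage with a suspension once daily for 5 consecutive days from day 7 p.i. Cure meant no trypanosomes over 180 days p.t. in blood (wet film, HCT) or CSF (hemocytometer, centrifugation), with mouse subinoculation of negative samples.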

[2] = tested on: Trypanosoma brucei rhodesiense; experiment: Antitrypanosomal activity against Trypanosoma brucei rhodesiense infected in vervet monkey 483 assessed as time to detect CSF parasitosis at 3 mg/kg, po administered on day 7 post infection for 5 days measured after 14 to 21 days by microscopy; assay type: functional
Summary of the method: (§2)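 Trypanosomes and white cells in free-flowing CSF were counted by hemocytometer. Negative CSF was centrifuged and re-examined. Samples still negative were inoculated at 0.2 ml intraperitoneally into two mice each. Drug was given once daily by oral gavage: 5 days from day 7 p.i., or 10 days from day 28 p.i.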

[3] = tested on: Trypanosoma brucei rhodesiense; experiment: Antitrypanosomal activity against Trypanosoma brucei rhodesiense infected in vervet monkey 411 assessed as cure from infection at 3 mg/kg, po administered on day 7 post infection for 5 days; assay type: functional, organism-based; design: dose 3 mg/kg; summary of the method: as §1
[4] = tested on: Trypanosoma brucei rhodesiense; experiment: Antitrypanosomal activity against Trypanosoma brucei rhodesiense infected in vervet monkey 485 assessed as time to detect parasitemia in wet films of blood at 1 mg/kg, po administered on day 7 post infection for 5 days by hematocrit centrifugation technique; assay type: functional
Summary of the method: (§3)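 Parasitemia was monitored from 3 days p.i. in ear-prick or inguinal venous blood. Methods were wet-film microscopy (detection limit 10^5 trypanosomes/ml) and hematocrit centrifugation technique (detection limit 10^3 trypanosomes/ml). Drug was given once daily by oral gavage: 5 days from day 7 p.i., or 10 days from day 28 p.i.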

[5] = tested on: Trypanosoma brucei rhodesiense; experiment: Antitrypanosomal activity against Trypanosoma brucei rhodesiense infected in vervet monkey 463 assessed as time to detect parasitemia at 1 mg/kg, po administered on day 7 post infection for 5 days; assay type: functional; summary of the method: as §3
[6] = tested on: Trypanosoma brucei rhodesiense; experiment: Antitrypanosomal activity against Trypanosoma brucei rhodesiense infected in vervet monkey assessed as body weight change at 10 mg/kg, po administered on day 14 post infection for 5 days measured on day 28 post treatment; assay type: functional
[7] = tested on: Trypanosoma brucei rhodesiense; experiment: Antitrypanosomal activity against Trypanosoma brucei rhodesiense infected in vervet monkey assessed as body weight change at 10 mg/kg, po administered on day 28 post infection for 10 days; assay type: functional
Summary of the method: (§4)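 Body weight change is given as percent of the mean preinfection weight (n=3 per group). It was recorded at day 0 p.t., day 28 p.t. and end point. Oral gavage was once daily: 5 days from day 7 p.i., or 10 days from day 28 p.i.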

[8] = tested on: Trypanosoma brucei rhodesiense; experiment: Antitrypanosomal activity against Trypanosoma brucei rhodesiense infected in vervet monkey 482 assessed as time to detect CSF parasitosis at 3 mg/kg, po administered on day 7 post infection for 5 days measured after 14 to 21 days by microscopy; assay type: functional; summary of the method: as §2
[9] = tested on: Trypanosoma brucei rhodesiense; experiment: Antitrypanosomal activity against Trypanosoma brucei rhodesiense infected in vervet monkey assessed as change in packed cell volume at 10 mg/kg, po administered on day 14 post infection for 5 days; assay type: functional
[10] = tested on: Trypanosoma brucei rhodesiense; experiment: Antitrypanosomal activity against Trypanosoma brucei rhodesiense infected in vervet monkey 482 assessed as time to detect parasitemia at 3 mg/kg, po administered on day 7 post infection for 5 days; assay type: functional; summary of the method: as §3
[11] = tested on: Trypanosoma brucei rhodesiense; experiment: Antitrypanosomal activity against Trypanosoma brucei rhodesiense infected in vervet monkey 454 assessed as cure from infection at 10 mg/kg, po administered on day 7 post infection for 5 days; assay type: functional, organism-based; design: dose 10 mg/kg; summary of the method: as §1
[12] = tested on: Trypanosoma brucei rhodesiense; experiment: Antitrypanosomal activity against Trypanosoma brucei rhodesiense infected in vervet monkey assessed as body weight change at 3 mg/kg, po administered on day 7 post infection for 5 days; assay type: functional; summary of the method: as §4
[13] = tested on: Trypanosoma brucei rhodesiense; experiment: Antitrypanosomal activity against Trypanosoma brucei rhodesiense infected in vervet monkey 471 assessed as time to detect parasitemia in wet films of blood at 10 mg/kg, po administered on day 14 post infection for 5 days by hematocrit centrifugation technique
[14] = tested on: Trypanosoma brucei rhodesiense; experiment: Antimicrobial activity against Trypanosoma brucei rhodesiense infected in vervet monkeys assessed as cure from infection at 10 mg/kg, po administered for 10 days
[15] = tested on: Trypanosoma brucei rhodesiense; experiment: Antitrypanosomal activity against Trypanosoma brucei rhodesiense infected in vervet monkey 484 assessed as time to detect parasitemia in wet films of blood at 1 mg/kg, po administered on day 7 post infection for 5 days by hematocrit centrifugation technique; assay type: functional; summary of the method: as §3
[16] = tested on: Trypanosoma brucei rhodesiense; experiment: Antitrypanosomal activity against Trypanosoma brucei rhodesiense infected in vervet monkey 486 assessed as cure from infection at 10 mg/kg, po administered on day 7 post infection for 5 days; assay type: functional, organism-based; design: dose 10 mg/kg; summary of the method: as §1
[17] = tested on: Trypanosoma brucei rhodesiense; experiment: Antitrypanosomal activity against Trypanosoma brucei rhodesiense infected in vervet monkey assessed as body weight change at 1 mg/kg, po administered on day 7 post infection for 5 days; assay type: functional; summary of the method: as §4
[18] = tested on: Trypanosoma brucei rhodesiense; experiment: Antitrypanosomal activity against Trypanosoma brucei rhodesiense infected in vervet monkey 471 assessed as time to detect CSF parasitosis at 10 mg/kg, po administered on day 14 post infection for 5 days measured after 14 to 21 days by microscopy; assay type: functional, organism-based; design: dose 10 mg/kg
[19] = tested on: Trypanosoma brucei rhodesiense; experiment: Antitrypanosomal activity against Trypanosoma brucei rhodesiense infected in vervet monkey 463 assessed as time to detect parasitemia in wet films of blood at 1 mg/kg, po administered on day 7 post infection for 5 days by hematocrit centrifugation technique; assay type: functional; summary of the method: as §3
[20] = tested on: Trypanosoma brucei rhodesiense; experiment: Antitrypanosomal activity against Trypanosoma brucei rhodesiense infected in vervet monkey assessed as change in packed cell volume at 10 mg/kg, po administered on day 7 post infection for 5 days; assay type: functional
Summary of the method: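 Vervet monkeys, three per group, were infected intravenously with T. b. rhodesiense KETRI 2537. From day 7 p.i., a drug suspension was given by oral gavage once daily for 5 consecutive days. Packed cell volume was expressed as % change from the group's mean preinfection value. PCV was read at day 0 p.t., day 28 p.t. and endpoint, with follow-up to 180 days p.t.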

[21] = tested on: Trypanosoma brucei rhodesiense; experiment: Antitrypanosomal activity against Trypanosoma brucei rhodesiense infected in vervet monkey 485 assessed as time to detect CSF parasitosis at 1 mg/kg, po administered on day 7 post infection for 5 days measured after 14 to 21 days by microscopy; assay type: functional; summary of the method: as §2
[22] = tested on: Trypanosoma brucei rhodesiense; experiment: Antitrypanosomal activity against Trypanosoma brucei rhodesiense infected in vervet monkey 478 assessed as cure from infection at 10 mg/kg, po administered on day 14 post infection for 5 days
[23] = tested on: Trypanosoma brucei rhodesiense; experiment: Antitrypanosomal activity against Trypanosoma brucei rhodesiense infected in vervet monkey 501 assessed as time to detect parasitemia in wet films of blood at 10 mg/kg, po administered on day 28 post infection for 10 days by hematocrit centrifugation technique; assay type: functional; summary of the method: as §3
[24] = tested on: Trypanosoma brucei rhodesiense; experiment: Antitrypanosomal activity against Trypanosoma brucei rhodesiense infected in vervet monkey 463 assessed as time to detect CSF parasitosis at 1 mg/kg, po administered on day 7 post infection for 5 days measured after 7 to 14 days; assay type: functional, organism-based; design: dose 1 mg/kg; summary of the method: as §2
[25] = tested on: Trypanosoma brucei rhodesiense; experiment: Antitrypanosomal activity against Trypanosoma brucei rhodesiense infected in vervet monkey assessed as change in packed cell volume at 10 mg/kg, po administered on day 14 post infection for 5 days measured on day 28 post treatment; assay type: functional
[26] = tested on: Trypanosoma brucei rhodesiense; experiment: Antitrypanosomal activity against Trypanosoma brucei rhodesiense infected in vervet monkey 501 assessed as time to detect CSF parasitosis at 10 mg/kg, po administered on day 28 post infection for 10 days measured after 7 to 14 days; assay type: functional, organism-based; design: dose 10 mg/kg; summary of the method: as §2

`CONC(=N)c1ccc(-c2ccc(-c3ccc(C(=N)NOC)cc3)o2)cc1` [PAFURAMIDINE] was tested, and the Activity [1] was “inactive”, the Time [2] was 55 days and the Time [3] was “Active”. It also gave a Time [4] of 3 days, a Time [5] of 7 days and an Activity [6] of -5.2%. For the same molecule, the Activity [7] was -10.5%, the Time [8] was 21 days and the Activity [9] was -25.8%. The Time [10] was 55 days, the Time [11] was “Active” and the Activity [12] was -5%. For the same molecule, the Time [13] was 87 days, the Activity [14] was “inactive” and the Time [15] was 4 days. For the same molecule, the Time [16] was “Active”, the Activity [17] was -2.2% and the Time [18] was “inactive”. The Time [19] was 9 days, the Activity [20] was -5.8% and the Time [21] was 21 days. The Time [22] was “Active”, the Time [23] was 73 days and the Time [24] was “inactive”. The Activity [25] was -13.5% and the Time [26] was “inactive”.
